# Laboratory results: ChEMBL document CHEMBL2169797, “Rediocide A, an Insecticide, induces G-protein-coupled receptor desensitization via activation of conventional protein kinase C” (J Nat Prod, 2012)
# Calls of active or inactive are those of the source. The rule behind the calls is not given here.
# Columns and labels:
# [1] = (§1) Inhibition of Drosophila MthB expressed in HEK293 cells assessed as inhibition of SunA1-30-induced calcium influx incubated for 10 mins prior to SunA1-30 addition by Fluo-4-AM based fluorimetry; assay type: cell-based
# Outline: (§2)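 HEK293 cells stably co-expressing the receptor and Gα16, seeded 3 × 10^4/well overnight. Loaded with 2 μM Fluo-4 AM in HBSS (pH 7.4, 250 μM sulfinpyrazone) 45 min at 37 °C, then pretreated with compound. Receptor-specific agonist added (SunA1-30 for Mth-B). Calcium recorded at ex 485/em 525 nm. IC50 from nonlinear regression; mean ± SEM, n = 3.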
# [2] = test system: HEK293; test: as §1; assay type: cell-based; outline: as §2
# [3] = target: T1, Alpha-1A adrenergic receptor (Homo sapiens, UniProt P35348); test: Inhibition of adrenergic receptor 1a expressed in HEK293 cells assessed as inhibition of calcium influx after 10 mins by Fluo-4-AM based fluorimetry; assay type: functional, cell-based; outline: as §2
# T1 sequence (P35348 whole entry): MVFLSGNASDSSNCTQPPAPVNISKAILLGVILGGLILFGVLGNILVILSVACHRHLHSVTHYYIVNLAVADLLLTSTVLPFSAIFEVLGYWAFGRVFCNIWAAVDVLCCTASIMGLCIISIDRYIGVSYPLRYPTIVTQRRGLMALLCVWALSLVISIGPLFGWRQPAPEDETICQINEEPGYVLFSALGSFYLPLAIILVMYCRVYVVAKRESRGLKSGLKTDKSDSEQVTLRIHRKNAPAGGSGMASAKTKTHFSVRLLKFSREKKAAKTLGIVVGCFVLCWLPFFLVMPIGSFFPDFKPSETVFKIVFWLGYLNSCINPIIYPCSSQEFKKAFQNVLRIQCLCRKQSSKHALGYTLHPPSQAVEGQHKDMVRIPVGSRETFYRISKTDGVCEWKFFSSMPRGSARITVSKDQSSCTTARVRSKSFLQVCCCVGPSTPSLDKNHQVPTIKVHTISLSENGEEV
# [4] = target: T2, Alpha-1B adrenergic receptor (Homo sapiens, UniProt P35368); test: Inhibition of adrenergic receptor 1b receptor expressed in HEK293 cells assessed as inhibition of calcium influx after 10 mins by Fluo-4-AM based fluorimetry; assay type: functional, cell-based; outline: as §2
# T2 sequence (P35368 whole entry): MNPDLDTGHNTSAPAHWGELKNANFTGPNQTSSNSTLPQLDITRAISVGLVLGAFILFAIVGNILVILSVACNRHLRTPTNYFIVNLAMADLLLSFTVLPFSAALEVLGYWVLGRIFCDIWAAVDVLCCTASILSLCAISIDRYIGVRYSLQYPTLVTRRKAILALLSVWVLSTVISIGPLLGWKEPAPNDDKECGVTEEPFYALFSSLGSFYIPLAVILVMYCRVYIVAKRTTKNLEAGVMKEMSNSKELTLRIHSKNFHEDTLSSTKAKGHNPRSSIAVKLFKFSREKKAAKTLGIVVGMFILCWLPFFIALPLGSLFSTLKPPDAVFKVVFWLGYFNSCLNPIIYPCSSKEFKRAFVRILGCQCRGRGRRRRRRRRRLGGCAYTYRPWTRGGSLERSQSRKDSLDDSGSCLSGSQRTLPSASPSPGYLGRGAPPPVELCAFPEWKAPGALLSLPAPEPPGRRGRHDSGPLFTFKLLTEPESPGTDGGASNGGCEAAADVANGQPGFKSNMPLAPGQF
# [5] = target: T3, C-C chemokine receptor type 6 (Homo sapiens, UniProt P51684); test: Inhibition of CCR6 expressed in HEK293 cells assessed as inhibition of calcium influx after 10 mins by Fluo-4-AM based fluorimetry; assay type: functional, cell-based; outline: as §2
# T3 sequence (P51684 whole entry): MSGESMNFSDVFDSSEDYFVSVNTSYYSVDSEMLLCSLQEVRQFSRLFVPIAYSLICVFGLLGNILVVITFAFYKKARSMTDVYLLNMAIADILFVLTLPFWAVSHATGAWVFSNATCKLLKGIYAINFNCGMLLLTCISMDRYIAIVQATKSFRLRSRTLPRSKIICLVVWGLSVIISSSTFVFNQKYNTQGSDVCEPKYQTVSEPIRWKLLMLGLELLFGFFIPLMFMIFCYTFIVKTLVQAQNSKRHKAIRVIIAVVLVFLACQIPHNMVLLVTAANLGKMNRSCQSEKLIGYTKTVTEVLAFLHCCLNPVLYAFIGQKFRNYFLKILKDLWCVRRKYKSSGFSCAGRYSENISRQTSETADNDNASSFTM
# [6] = target: T4, Glucagon receptor (Homo sapiens, UniProt P47871); test: Inhibition of GCGR expressed in HEK293 cells assessed as inhibition of calcium influx after 10 mins by Fluo-4-AM based fluorimetry; assay type: functional, cell-based
# T4 sequence (P47871 whole entry): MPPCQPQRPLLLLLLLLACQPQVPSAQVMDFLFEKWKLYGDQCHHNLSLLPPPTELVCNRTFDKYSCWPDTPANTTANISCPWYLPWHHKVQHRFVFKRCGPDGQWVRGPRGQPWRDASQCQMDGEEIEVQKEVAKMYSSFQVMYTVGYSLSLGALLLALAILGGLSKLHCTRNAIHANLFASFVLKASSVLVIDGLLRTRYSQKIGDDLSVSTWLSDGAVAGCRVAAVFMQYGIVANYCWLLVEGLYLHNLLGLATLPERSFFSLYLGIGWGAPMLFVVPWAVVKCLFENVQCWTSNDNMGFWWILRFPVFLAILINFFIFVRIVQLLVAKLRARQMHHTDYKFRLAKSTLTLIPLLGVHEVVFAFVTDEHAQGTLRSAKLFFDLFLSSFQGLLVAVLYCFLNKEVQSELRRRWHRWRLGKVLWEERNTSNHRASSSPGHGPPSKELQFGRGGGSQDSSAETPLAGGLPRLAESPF
# Outline: (§3)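 HEK293 cells stably co-expressing GCGR and Gα16 (G418/blasticidin selected) were seeded at 3 × 10^4 cells/well and cultured overnight. They were loaded with 2 μM Fluo-4 AM in HBSS (pH 7.4, 250 μM sulfinpyrazone) at 37 °C for 45 min, held 10 min at room temperature, then given agonist. Calcium was read at ex 485/em 525 nm. IC50 came from nonlinear regression, means ± SEM, n = 3.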
# [7] = target: T4, Glucagon receptor; test: Agonist activity at GCGR expressed in HEK293 cells assessed as calcium influx at 1 uM by Fluor-4-AM based fluorimetry; assay type: functional, cell-based
# Outline: (§4)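 HEK293 cells stably co-expressing GCGR and Gα16, selected with G418/blasticidin, seeded 3 × 10^4/well overnight. Loaded with 2 μM Fluo-4 AM in HBSS with sulfinpyrazone, pH 7.4, 45 min at 37 °C. First stimulation with compound, 100 nM glucagon or 1% DMSO. After 30 min cells washed and restimulated with 100 nM glucagon. Calcium read at ex 485/em 525 nm. Three independent experiments, each in triplicate.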
# [8] = target: T4, Glucagon receptor; test: Induction of GCGR desensitization expressed in HEK293 cells assessed as reduction in glucagon-induced calcium influx at 1 uM incubated for 30 mins prior to glucagon-induction by Fluo-4-AM based fluorimetry; assay type: functional, cell-based; outline: as §4
# [9] = target: T4, Glucagon receptor; test: Activation of pDsRed-tagged GCGR expressed in HEK293 cells assessed as receptor internalization at 1 uM incubated after 30 mins by Hoechst staining-based fluorescence microscopy; assay type: cell-based
# Outline: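 HEK293 cells transfected with pDsRed-GCGR, grown overnight on coverslips. Stimulated 30 min at 37 °C, with 1% DMSO as negative control. Fixed in 4% formaldehyde/PBS, nuclei stained with Hoechst 33342. Surface versus internalized receptor scored by fluorescence microscopy.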
# [10] = target: T5, Protein kinase C (PKC) (Homo sapiens) (UniProt O94806+P41743+P17252+P05129+Q05655+P05771+Q05513+Q02156+P24723+Q15139+Q04759); test: Induction of PKC phosphorylation in HEK293 cells at 1 uM by Western blot analysis; assay type: cell-based; conditions: TDE = time-dependent effect
# Outline: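 HEK293 cells serum-starved 4 h, then treated for various durations at 37 °C, with 100 nM TPA as reference. Lysates run on 10% SDS-PAGE and immunoblotted with an antibody detecting phosphorylated conventional and novel PKC isoforms (1:1000). Signal normalized to GAPDH, detected by ECL. Mean ± SEM, n = 3; two-tailed t test.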
# [11] = target: T5, Protein kinase C (PKC) (Homo sapiens); test: Induction of PKC phosphorylation in HEK293 cells at 1 uM by Western blot analysis in presence of GF109203 X; assay type: cell-based
# Outline: (§5)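 Serum-starved (4 h) HEK293 cells. Phospho-PKC induced by compound (1 μM) or TPA (100 nM), each in the presence of GF109203 X (1 μM) or rottlerin (10 μM). Read by Western blot with phospho-PKC antibody, normalized to GAPDH. Mean ± SEM, n = 3; two-tailed t test.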
# [12] = target: T5, Protein kinase C (PKC) (Homo sapiens); test: Induction of PKC phosphorylation in HEK293 cells at 1 uM by Western blot analysis in presence of rotterin; assay type: cell-based; outline: as §5
# [13] = target: Protein kinase C alpha type (Homo sapiens) (UniProt P17252); test: Activation of human GFP-tagged PKCalpha expressed in HEK293 cells assessed as translocation from cytoplasm to membrane at 1 uM after 30 mins by Hoechst staining-based fluorescence microscopy; assay type: cell-based
# Outline: (§6)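 HEK293 cells transfected with pCR259hPKCα-GFP, grown overnight on coverslips. Pretreated 15 min at 37 °C with GF109203 X or vehicle, then stimulated 30 min. Fixed in 4% formaldehyde/PBS, nuclei stained with Hoechst 33342 10 min at room temperature. GFP-PKCα membrane translocation imaged by inverted fluorescence microscopy.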
# [14] = target: Protein kinase C alpha type (Homo sapiens) (UniProt P17252); test: Activation of human GFP-tagged PKCalpha expressed in HEK293 cells assessed as translocation from cytoplasm to membrane at 1 uM after 30 mins by Hoechst staining-based fluorescence microscopy in presence of GF109203X; assay type: cell-based; outline: as §6
# [15] = target: T4, Glucagon receptor; test: Agonist activity at GCGR expressed in HEK293 cells assessed as calcium influx at 1 uM by Fluor-4-AM based fluorimetry in presence of GF109203X; assay type: functional, cell-based
# Outline: (§7)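 Setup as for the GCGR calcium assay (stable GCGR/Gα16 HEK293, 2 μM Fluo-4 AM, HBSS pH 7.4). Cells preincubated 15 min with 10 μM GF109203X. Then first stimulation with compound, 100 nM glucagon or 1% DMSO. After 30 min cells washed, restimulated with 100 nM glucagon, calcium read at ex 485/em 525 nm. Three independent experiments in triplicate.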
# [16] = target: T4, Glucagon receptor; test: Induction of GCGR desensitization expressed in HEK293 cells assessed as reduction in glucagon-induced calcium influx at 1 uM incubated for 30 mins prior to glucagon-induction by Fluo-4-AM based fluorimetry in presence of GF109203X; assay type: functional, cell-based; outline: as §7
# [17] = target: T4, Glucagon receptor; test: Induction of GCGR desensitization expressed in HEK293 cells assessed as reduction in glucagon-induced calcium influx at 1 uM incubated for 30 mins prior to glucagon-induction by Fluo-4-AM based fluorimetry in presence of rottlerin; assay type: functional, cell-based
# Outline: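 Stable GCGR/Gα16 HEK293 cells loaded with 2 μM Fluo-4 AM, then preincubated 15 min with 10 μM rottlerin. First stimulation with compound, 100 nM glucagon or DMSO. After 30 min cells washed and restimulated with 100 nM glucagon. Intracellular calcium recorded at ex 485/em 525 nm. Three independent experiments in triplicate.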
# [18] = target: T4, Glucagon receptor; test: Agonist activity at GCGR expressed in HEK293 cells assessed as calcium influx at 100 nM by Fluor-4-AM based fluorimetry; assay type: functional, cell-based; outline: as §3
# [19] = target: T4, Glucagon receptor; test: Induction of GCGR desensitization expressed in HEK293 cells assessed as reduction in calcium influx at 100 nM incubated for 30 mins prior to second-induction by Fluo-4-AM based fluorimetry; assay type: functional, cell-based
# Outline: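 GCGR/Gα16 stable HEK293 cells were loaded with Fluo-4 AM and given a first stimulation (100 nM glucagon or test agent; 1% DMSO as the negative control). After a 30 min incubation, cells were washed and restimulated with 100 nM glucagon, and intracellular calcium was recorded at ex 485/em 525 nm. There were three independent experiments, each in triplicate.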
# [20] = target: T4, Glucagon receptor; test: Activation of pDsRed-tagged GCGR expressed in HEK293 cells assessed as receptor internalization at 100 nM incubated after 30 mins by Hoechst staining-based fluorescence microscopy; assay type: cell-based
# Outline: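 HEK293 cells transfected with pDsRed-GCGR were seeded on coverslips, cultured overnight, then stimulated at 37 °C for 30 min, with 1% DMSO as the negative control. Cells were fixed in 4% formaldehyde in PBS and nuclei were stained with Hoechst 33342 for 10 min at room temperature. Receptor surface versus internalized location was judged by fluorescence microscopy.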
# [21] = target: T4, Glucagon receptor; test: Agonist activity at GCGR expressed in HEK293 cells assessed as calcium influx at 100 nM by Fluor-4-AM based fluorimetry in presence of GF109203X; assay type: functional, cell-based
# Outline: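 Fluo-4 AM-loaded GCGR stable HEK293 cells were preincubated with 10 μM GF109203X for 15 min, then stimulated with 100 nM glucagon, test agent or 1% DMSO. After 30 min they were washed and restimulated with 100 nM glucagon, with calcium read fluorimetrically. There were three independent experiments, each in triplicate.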
compound,measurement,setting,value
CC(C)CC(=O)O[C@H]1/C=C/C=C/C(=O)O[C@H]2[C@@H](C)C[C@@H]3[C@]2(O)[C@H](O)[C@@]2(CO)O[C@H]2[C@H]2[C@H]4OC5(c6ccccc6)O[C@@H]([C@@H](C)[C@@]23O5)[C@@]4(O)[C@](C)(O)C[C@H]2CC[C@H]1[C@H]2C [REDIOCIDE A],IC50,[1],88 nM
same,inhibition,[2],Dose-dependent effect
same,IC50,[3],13 nM
same,IC50,[4],215 nM
same,IC50,[5],261 nM
same,IC50,[6],4 nM
same,Activity,[7],inactive
same,Activity,[8],Active
same,Activity,[9],Active
same,Activity,[10],tde
same,Activity,[11],inactive
same,Activity,[12],Active
same,Activity,[13],Active
same,Activity,[14],inactive
same,Activity,[15],inactive
same,Activity,[16],inactive
same,Activity,[17],Active
GLUCAGON,Activity,[18],Active
same,Activity,[19],Active
same,Activity,[20],Active
same,Activity,[21],Active
